# According to ChEMBL document CHEMBL3351411, “Identification and synthesis of quinolizidines with anti-influenza a virus activity” (ACS Med Chem Lett, 2014):
# Calls of active or inactive are those of the source. The calls are words filed in the database; no cut-off is given here.
# How the values were obtained:
# [1] = Cytotoxicity against MDCK cells assessed as reduction in cell viability after 48 hrs by CellTiter-Glo assay; format: cell-based, Canis lupus familiaris; conditions: dog
# How it was run: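 Uninfected MDCK cells were exposed to compound. CC50 is the concentration that reduced cell viability by 50%.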
# Influenza A virus = test: Antiviral activity against Influenza A virus (A/Puerto Rico/8/34(H1N1)) infected in MDCK cells assessed as inhibition of virus-induced cytocidal activity after 48 hrs by CellTiter-Glo assay; format: functional, organism-based; conditions: A/Puerto Rico/8/1934(H1N1)
# How it was run: (§1)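 MDCK cells infected with PR8 (mouse-adapted A/Puerto Rico/8/1934) or VR1679 at MOI = 1 and treated with compound at various concentrations for 2 days. Percent protection from virus killing was calculated by a formula. EC50 is the concentration giving 50% protection from the cytocidal effect. Values are mean ± SD of three independent experiments.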
# Influenza A virus H3N2 [2] = test: Antiviral activity against Influenza A virus H3N2 VR1679 infected in MDCK cells assessed as inhibition of virus-induced cytocidal activity compound treated 6 hrs post infection by time of addition assay; format: functional, organism-based
# How it was run: (§2)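 Time-of-addition assay: MDCK cells infected with VR1679 at MOI = 0.1, with compound added before infection or at various times post-infection. Percent protection of cells from virus killing was calculated by a formula. Data are the average of two independent experiments.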
# Influenza A virus H3N2 [3] = test: Antiviral activity against Influenza A virus H3N2 VR1679 infected in MDCK cells assessed as inhibition of virus-induced cytocidal activity pretreated with compound before infection by time of addition assay; format: functional, organism-based; how it was run: as §2
# Influenza A virus H3N2 [4] = test: Antiviral activity against Influenza A virus H3N2 VR1679 infected in MDCK cells assessed as inhibition of viral nucleoprotein production at 10 uM after 6 hrs by immunostaining-based confocal microscopy; format: functional, organism-based
# How it was run: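 VR1679 infected MDCK cells at MOI = 1 with compound at 10 μM for 6 h. Cells were immunostained with FITC-conjugated anti-NP antibodies and DAPI for nuclei, and viral NP was imaged by laser-scanning confocal microscopy. Infected cells without compound served as controls.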
# Influenza A virus H3N2 [5] = test: Antiviral activity against Influenza A virus H3N2 VR1679 infected in MDCK cells assessed as inhibition of virus-induced cytocidal activity compound treated 4 hrs post infection by time of addition assay; format: functional, organism-based; how it was run: as §2
# MDCK = test: Binding affinity to recombinant Influenza A virus (A/Puerto Rico/8/1934(H1N1)) nucleoprotein in culture medium assessed as protection from Influenza A virus H3N2 VR1679-induced MDCK cytocidal activity after 2 days by CellTiter-Glo assay; format: cell-based
# How it was run: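 MDCK cells infected with VR1679 at MOI = 1, treated with compound with or without recombinant A/Puerto Rico/8/1934 NP at 500 μg/mL in the culture medium. Percent protection from virus killing was read 2 days after infection. Values are mean ± SD of three independent experiments.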
# Influenza A virus H3N2 [6] = test: Antiviral activity against Influenza A virus H3N2 VR1679 infected in MDCK cells assessed as inhibition of virus-induced cytocidal activity compound treated 2 hrs post infection by time of addition assay; format: functional, organism-based; how it was run: as §2
# Influenza A virus H3N2 [7] = test: Antiviral activity against Influenza A virus H3N2 VR1679 infected in MDCK cells assessed as inhibition of virus-induced cytocidal activity after 48 hrs by CellTiter-Glo assay; format: functional, organism-based; how it was run: as §1
# [8] = Selectivity ratio of EC50 for Influenza A virus (A/Puerto Rico/8/34(H1N1)) infected in MDCK cells to EC50 for Influenza A virus H3N2 VR1679 infected in MDCK cells; format: functional
smiles,measurement,setting,value
O=c1cccc2n1C[C@@H]1CNC[C@H]2C1 [CYTISINICLINE],CC50 at 48 h,[1],> 80 µM
same,EC50,Influenza A virus,> 80 µM
CN1CCC[C@@H]2C[C@H]3C[C@H](CN4CCCC[C@H]34)[C@@H]21,CC50 at 48 h,[1],> 80 µM
same,EC50,Influenza A virus,6.2 µM
same,inhibition,Influenza A virus H3N2 [2],inactive
same,inhibition,Influenza A virus H3N2 [3],Active
same,inhibition,Influenza A virus H3N2 [4],Active
same,inhibition,Influenza A virus H3N2 [5],Active
same,Activity,MDCK,Active
same,inhibition,Influenza A virus H3N2 [6],Active
same,inhibition,Influenza A virus H3N2 [7],Active
CCOC(=O)C1=C[C@@H](OC(CC)CC)[C@H](NC(C)=O)[C@@H](N)C1 [OSELTAMIVIR],CC50 at 48 h,[1],> 80 µM
same,EC50,Influenza A virus,> 80 µM
same,inhibition,Influenza A virus H3N2 [2],inactive
same,inhibition,Influenza A virus H3N2 [3],Active
same,Ratio EC50,[8],>200
same,inhibition,Influenza A virus H3N2 [4],inactive
same,inhibition,Influenza A virus H3N2 [5],Active
same,Activity,MDCK,inactive
same,inhibition,Influenza A virus H3N2 [6],Active
same,EC50,Influenza A virus H3N2 [7],> 80 µM
C1CN[C@@H]2C(C1)C[C@H]1C[C@@H]2CN2CCCC[C@H]12 (mixture of isomers),CC50 at 48 h,[1],> 80 µM
same,EC50,Influenza A virus,11.2 µM
CN1CCCC2=C[C@H]3C[C@H](CN4CCCC[C@H]34)[C@@H]21,CC50 at 48 h,[1],> 80 µM
same,EC50,Influenza A virus,9.6 µM
C1CCN2C[C@@H]3C[C@@H](CN4CCCC[C@@H]34)[C@H]2C1 [SPARTEINE],CC50 at 48 h,[1],> 80 µM
same,EC50,Influenza A virus,19.7 µM
O=C(NCCN1CCCC2=C[C@H]3C[C@H](CN4CCCC[C@H]34)[C@@H]21)c1ccccc1F,CC50 at 48 h,[1],> 80 µM
same,EC50,Influenza A virus,5.5 µM
O=C1CCC[C@@H]2[C@H]3CCCN4CCC[C@@H](CN12)[C@@H]34 [MATRINE],CC50 at 48 h,[1],> 80 µM
same,EC50,Influenza A virus,> 80 µM
O=C(c1ccc(C(=O)N2CCCC3=C[C@H]4C[C@H](CN5CCCC[C@H]45)[C@@H]32)s1)N1CCCC2=C[C@H]3C[C@H](CN4CCCC[C@H]34)[C@@H]21,CC50 at 48 h,[1],> 80 µM
same,EC50,Influenza A virus,2.4 µM
CCN1CCCC2=C[C@H]3C[C@H](CN4CCCC[C@H]34)[C@@H]21,CC50 at 48 h,[1],> 80 µM
same,EC50,Influenza A virus,7.7 µM
CN1CCC[C@H]2C[C@H]3C[C@H](CN4CCCC[C@H]34)[C@@H]21,CC50 at 48 h,[1],> 80 µM
same,EC50,Influenza A virus,8.1 µM
C1=C2CCCN[C@H]2[C@@H]2C[C@H]1[C@H]1CCCCN1C2,CC50 at 48 h,[1],> 80 µM
same,EC50,Influenza A virus,14.5 µM
NC12CC3CC(CC(C3)C1)C2 [AMANTADINE],CC50 at 48 h,[1],> 80 µM
same,EC50,Influenza A virus,> 80 µM
Cc1onc(-c2ccccc2)c1C(=O)N1CCN(c2ccc([N+](=O)[O-])cc2Cl)CC1 [NUCLEOZIN],CC50 at 48 h,[1],> 80 µM
same,EC50,Influenza A virus,0.71 µM
CN1CC2CC(C1)c1cccc(=O)n1C2 (configuration not stated),CC50 at 48 h,[1],> 80 µM
same,EC50,Influenza A virus,> 80 µM
C1=C2CCCN(CC3CCCCC3)[C@H]2[C@@H]2C[C@H]1[C@H]1CCCCN1C2,CC50 at 48 h,[1],> 80 µM
same,EC50,Influenza A virus,29.3 µM
O=C1CCC[C@@H]2[C@H]3CCC[N+]4([O-])CCC[C@@H](CN12)[C@@H]34 (some centres not stated) [OXYMATRINE],CC50 at 48 h,[1],> 80 µM
same,EC50,Influenza A virus,> 80 µM
C1=C2CCCN(CC3CCC3)[C@H]2[C@@H]2C[C@H]1[C@H]1CCCCN1C2,CC50 at 48 h,[1],> 80 µM
same,EC50,Influenza A virus,18.8 µM
C1=C2CCCN(CC3CC3)[C@H]2[C@@H]2C[C@H]1[C@H]1CCCCN1C2,CC50 at 48 h,[1],> 80 µM
same,EC50,Influenza A virus,15.1 µM
C1CCN2C[C@@H]3C[C@@H](CN4CCCC[C@H]34)[C@H]2C1,CC50 at 48 h,[1],> 80 µM
same,EC50,Influenza A virus,21.3 µM
CC(C)CN1CCCC2=C[C@H]3C[C@H](CN4CCCC[C@H]34)[C@@H]21,CC50 at 48 h,[1],> 80 µM
same,EC50,Influenza A virus,34.5 µM
